Source: ChEMBL document CHEMBL1123103, “Pyrimidinones. 1. 2-Amino-5-halo-6-aryl-4(3H)-pyrimidinones. Interferon-inducing antiviral agents” (1985)

What was measured:
Type in all cases: functional
Semliki Forest virus [1] = test: Antiviral activity against Forest virus (SFV)
In short: (§1)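 ICR or CD-1 mice of both sexes got one drug dose by the route in the line (ip, po or sc). The drug was a suspension in 0.9% NaCl or in a CMC/polysorbate 80/benzyl alcohol/NaCl vehicle. […] Deaths were recorded daily for 6 days, 24 mice/group. ED50 is the minimal dose protecting 50% of mice, by probit analysis.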

Human alphaherpesvirus 1 = test: Intraperitoneal administration against herpes simplex virus type-1 (HSV-1) infected mice
In short: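 ICR or CD-1 mice got drug ip in saline as the total daily dose (mg/kg/day). It was split into doses at -40, -28, -20, -3 and +3 h relative to ip inoculation with 5.6×10^4 pfu HSV-1. Mice were followed for 22 days, 15/group. Protection index = (control mortality − treated mortality)/control mortality; >0.25 counted active. Only the lowest protective dose is recorded.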

Semliki Forest virus [2] = test: Effective dose administered perorally againist Forest virus infected mice; settings: po; in short: as §1
Semliki Forest virus [3] = test: Effective dose administered subcutaneously againist Forest virus infected mice; settings: sc; in short: as §1
[4] = test system: Vesicular stomatitis virus; test: Evaluation for serum interferon response from a single 800 mg/kg intraperitoneal administration in vesicular stomatitis virus on […] cells.
In short: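 Mice got a single ip 800 mg/kg dose. Blood was drawn 3, 6, 8 and 12 h later from five mice per group and pooled. Interferon titer was measured by plaque reduction with vesicular stomatitis virus on L929 cells. Titer is the reciprocal serum dilution cutting plaques by 50% versus untreated cultures. Peak response within 24 h was banded: ≥2000, ~500-1000, ~50-500, ~10-50 U/mL.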

| Compound | ED50 (Semliki Forest virus [1]) | Protection index (Human alphaherpesvirus 1) | ED50 (Semliki Forest virus [2]) | ED50 (Semliki Forest virus [3]) | IFN [4] |
| --- | --- | --- | --- | --- | --- |
| COc1cc(OC)cc(-c2nc(N)nc(O)c2I)c1 | 55 mg/kg |  |  |  |  |
| Nc1nc(O)c(Cl)c(-c2cccc(O)c2)n1 |  | 0.5 |  |  |  |
| Nc1nc(O)c(Cl)c(-c2cccc3ccccc23)n1 | 80 mg/kg | 0.54 | > 400 mg/kg | > 400 mg/kg |  |
| Cc1ccccc1-c1nc(N)nc(O)c1I | 175 mg/kg | 0.13 | > 400 mg/kg | 205 mg/kg |  |
| Nc1nc(O)c(Br)c(-c2cc(F)cc(F)c2)n1 | 150 mg/kg | 0 |  |  | 50 units/mL |
| CCOCCOc1cccc(-c2nc(N)nc(O)c2Br)c1 |  | 0.55 |  |  |  |
| Nc1nc(O)c(I)c(-c2cccc(C(F)(F)F)c2)n1 | 160 mg/kg | 0.36 | > 400 mg/kg | > 400 mg/kg | >=2000 ml |
| Nc1nc(O)c(I)c(-c2ccccc2Cl)n1 | 90 mg/kg | 0.13 |  |  |  |
| Nc1nc(O)c(I)c(-c2cc(F)ccc2F)n1 | 95 mg/kg | 0 | > 400 mg/kg |  | >=2000 ml |
| COc1ccccc1-c1nc(N)nc(O)c1Br | 15 mg/kg | 0.92 | > 400 mg/kg | 100 mg/kg | 50 units/mL |
| Nc1nc(O)c(I)c(-c2ccc(C(=O)O)cc2)n1 | 380 mg/kg |  |  |  |  |
| Nc1nc(O)c(Cl)c(-c2cc(F)cc(F)c2)n1 | 185 mg/kg | 0.5 | > 400 mg/kg |  | 50 units/mL |
| Nc1nc(O)c(Cl)c(-c2cc(Cl)ccc2Cl)n1 | 120 mg/kg | 0.47 | 200 mg/kg | 115 mg/kg | >=2000 ml |
| Nc1nc(O)c(I)c(-c2ccncc2)n1 | 365 mg/kg |  | > 400 mg/kg | > 400 mg/kg |  |
| Nc1nc(O)c(Br)c(-c2cccc(Cl)c2)n1 | 30 mg/kg | 0.78 | > 400 mg/kg | 300 mg/kg | >=2000 ml |
| COc1ccccc1-c1nc(N)nc(O)c1I | 25 mg/kg | 0.69 | > 400 mg/kg | 120 mg/kg | 50 units/mL |
| Nc1nc(O)c(Br)c(-c2ccccc2Cl)n1 | 285 mg/kg |  |  |  |  |
| CCOCCOc1cccc(-c2nc(N)nc(O)c2I)c1 |  | 0.21 |  |  |  |
| Nc1nc(O)c(Br)c(-c2cccc(F)c2F)n1 | 115 mg/kg | 0.54 | 330 mg/kg |  | >=2000 ml |
| CCOc1cccc(-c2nc(N)nc(O)c2Cl)c1 |  | 0.13 |  |  |  |
| Nc1nc(O)c(Br)c(-c2ccccn2)n1 | 75 mg/kg |  | 310 mg/kg | 65 mg/kg | >=2000 ml |
| Nc1nc(O)c(I)c(-c2cccc(I)c2)n1 | 125 mg/kg | 0.53 |  |  | 50 units/mL |
| Nc1nc(O)c(I)c(-c2cccc(F)c2F)n1 | > 400 mg/kg | 0.34 | 365 mg/kg |  | >=2000 ml |
| Nc1nc(O)c(I)c(-c2c(F)cccc2F)n1 | 285 mg/kg |  |  |  |  |
| Nc1nc(O)c(Cl)c(-c2ccccc2O)n1 |  | 0.61 |  |  |  |
| COc1ccccc1-c1nc(N)nc(O)c1Cl | 20 mg/kg | 0.53 | > 400 mg/kg |  | 50 units/mL |
| Nc1nc(O)c(Br)c(-c2ccoc2)n1 | > 400 mg/kg |  |  |  |  |
| Nc1nc(O)c(Br)c(-c2cccnc2)n1 | 75 mg/kg | 0.45 | > 400 mg/kg | > 400 mg/kg |  |
